Results from ChEMBL document CHEMBL1955810, “Thieno[2,3-d]pyrimidinedione derivatives as antibacterial agents” (Eur J Med Chem, 2012).
Converted amounts (≈) assume the structure as drawn.

Legend:
Staphylococcus aureus [1] = assay: Antibacterial activity against methicillin-resistant Staphylococcus aureus 494 after 18 to 24 hrs by broth microdilution method; assay type: functional
Method in brief: (§1)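 MIC by broth microdilution in Mueller-Hinton broth. Strains grown overnight at 35°C on tryptic soy agar, suspended in saline to 0.5 McFarland, diluted in MHB, final inoculum 5 × 10⁵ CFU/mL. Twofold serial dilutions, final 0.06 to 32 mg/L. Incubated 35°C for 18–24 h. MIC read visually as lowest concentration preventing growth.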

Enterococcus faecium = assay: Antibacterial activity against vancomycin-resistant Enterococcus faecium 7303 after 18 to 24 hrs by broth microdilution method; assay type: functional; method in brief: as §1
Staphylococcus aureus [2] = assay: Antibacterial activity against vancomycin-intermediate Staphylococcus aureus Mu50 after 18 to 24 hrs by broth microdilution method; assay type: functional
Method in brief: (§2)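 Strains grown overnight at 35°C on tryptic soy agar; 0.5 McFarland saline suspension diluted in Mueller-Hinton broth, final inoculum 5 × 10⁵ CFU/mL. Twofold serial dilutions, final 0.06 to 32 mg/L, in MHB; incubated 35°C for 18–24h. MIC read visually as lowest concentration preventing growth.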

Streptococcus pneumoniae = assay: Antibacterial activity against Streptococcus pneumoniae ATCC 49619 after 18 to 24 hrs by broth microdilution method; assay type: functional; method in brief: as §2
Klebsiella pneumoniae = assay: Antibacterial activity against Klebsiella pneumoniae CEF 3978 after 18 to 24 hrs by broth microdilution method; assay type: functional; method in brief: as §2
Pseudomonas aeruginosa = assay: Antibacterial activity against Pseudomonas aeruginosa ATCC 27853 after 18 to 24 hrs by broth microdilution method; assay type: functional; method in brief: as §2
Klebsiella aerogenes = assay: Antibacterial activity against Enterobacter aerogenes CEF 3978 after 18 to 24 hrs by broth microdilution method; assay type: functional; method in brief: as §2
Staphylococcus aureus [3] = assay: Antibacterial activity against vancomycin-resistant Staphylococcus aureus MI after 18 to 24 hrs by broth microdilution method; assay type: functional; method in brief: as §1
Escherichia coli = assay: Antibacterial activity against Escherichia coli ATCC 25922 after 18 to 24 hrs by broth microdilution method; assay type: functional; method in brief: as §2
[4] = Therapeutic index, ratio of LD50 for mouse NIH/3T3 cells to MIC for vancomycin-resistant Staphylococcus aureus MI; assay type: cell-based; conditions: read-out: TI
Method in brief: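 Index computed as LD50 from NIH-3T3 MTS viability (24 h exposure, 10–100 mg/L, nonlinear regression) divided by VRSA MIC from broth microdilution (5 × 10⁵ CFU/mL, 35°C, 18–24 h, visual read).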

[5] = Cytotoxicity against mouse NIH/3T3 cells after 24 hrs by MTS assay; assay type: cell-based, NIH3T3; conditions: read-out: LD50
Method in brief: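 NIH-3T3 mouse embryo fibroblasts kept in DMEM with 10% FBS, about 10,000 cells per well, attached overnight. Treated 24 h with 10, 25, 50 or 100 mg/L compound (DMSO) in DMEM/FBS. MTS added in fresh DMEM for 1 h at 37 °C, absorbance at 490 nm. Four replicates, media negative and 5% DMSO positive controls. Viability relative to untreated cells; LD50 by nonlinear regression.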

[6] = Toxicity in sheep RBC assessed as hemolysis at 50 times MIC after 1 hr; assay type: cell-based, Ovis aries, Erythrocyte; conditions: sheep red blood cells, read-out: Activity
Method in brief: (§3)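 Sheep RBCs separated from plasma and white cells by centrifugation, washed twice in TBS (10 mM Tris, 150 mM NaCl, pH 7.0), diluted to 1%. Treated with increasing concentrations of compound in DMSO, 37 °C for 1 h, in duplicate. Supernatant absorbance at 414 nm for hemoglobin release; DMSO set as 0%, 1% Triton X as 100% hemolysis.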

[7] = Toxicity in sheep RBC assessed as hemolysis at 25 times MIC after 1 hr; assay type: cell-based, Ovis aries, Erythrocyte; conditions: sheep red blood cells, read-out: Activity; method in brief: as §3

SMILES	MIC (Staphylococcus aureus [1]) [µg/mL]	MIC (Enterococcus faecium) [µg/mL]	MIC (Staphylococcus aureus [2]) [µg/mL]	MIC (Streptococcus pneumoniae) [µg/mL]	MIC (Klebsiella pneumoniae) [µg/mL]	MIC (Pseudomonas aeruginosa) [µg/mL]	MIC (Klebsiella aerogenes) [µg/mL]	MIC (Staphylococcus aureus [3]) [µg/mL]	MIC (Escherichia coli) [µg/mL]	selectivity ratio [4]	CC50 at 24 h [5] [µg/mL]	hemolysis at 1 h, 50 times MIC [6] [%]	hemolysis at 1 h, 25 times MIC [7] [%]
CCOC(=O)c1sc(NC(=O)NC/C=C/c2ccc(OC)cc2)c(C(=O)OCC)c1CCc1ccccc1	> 32	> 32	> 32	> 32	> 32	> 32	> 32	> 32	> 32				
CN[C@H](CC(C)C)C(=O)N[C@H]1C(=O)N[C@@H](CC(N)=O)C(=O)N[C@H]2C(=O)N[C@H]3C(=O)N[C@H](C(=O)N[C@H](C(=O)O)c4cc(O)cc(O)c4-c4cc3ccc4O)[C@H](O)c3ccc(c(Cl)c3)Oc3cc2cc(c3O[C@@H]2O[C@H](CO)[C@@H](O)[C@H](O)[C@H]2O[C@H]2C[C@](C)(N)[C@H](O)[C@H](C)O2)Oc2ccc(cc2Cl)[C@H]1O [VANCOMYCIN]		> 32		0.5 (≈ 0.345 µM)		> 32							
COc1ccc(/C=C/Cn2c(=O)[nH]c3sc4c(c3c2=O)C(Cc2ccccc2)CC(C(C)C)C4)cc1 (stereo unspecified)	> 32	> 32	> 32	32 (≈ 63.9 µM)	> 32	> 32	32 (≈ 63.9 µM)	> 32	> 32	4	120 (≈ 240 µM)		
CCOC(=O)c1sc(NC(=O)NC/C=C/c2ccc(O[Si](C)(C)C(C)(C)C)cc2)c(C(=O)OCC)c1CCc1ccccc1	> 32	> 32	> 32	> 32	> 32	> 32	> 32	> 32	> 32				
CCOC(=O)c1sc2[nH]c(=O)n(C/C=C/c3ccc(O)cc3)c(=O)c2c1CCc1ccccc1	2 (≈ 4.2 µM)	4 (≈ 8.39 µM)	2 (≈ 4.2 µM)	8 (≈ 16.8 µM)	32 (≈ 67.1 µM)	32 (≈ 67.1 µM)	16 (≈ 33.6 µM)	2 (≈ 4.2 µM)	> 32	26	52 (≈ 109 µM)	2	
CCOC(=O)c1sc2[nH]c(=O)n(C/C=C/c3ccc(OC)cc3)c(=O)c2c1CCc1ccccc1	> 32	> 32	> 32	> 32	> 32	> 32	8 (≈ 16.3 µM)	> 32	> 32	3	98 (≈ 200 µM)		
CC(C)C1Cc2sc3[nH]c(=O)n(C/C=C/c4ccc(O)cc4)c(=O)c3c2C(Cc2ccccc2)C1 (stereo unspecified)	16 (≈ 32.9 µM)	8 (≈ 16.4 µM)	16 (≈ 32.9 µM)	32 (≈ 65.8 µM)	32 (≈ 65.8 µM)	16 (≈ 32.9 µM)	32 (≈ 65.8 µM)	8 (≈ 16.4 µM)	32 (≈ 65.8 µM)	5	42 (≈ 86.3 µM)		7
CCOC(=O)c1c(NC(=O)NC/C=C/c2ccc(O[Si](C)(C)C(C)(C)C)cc2)sc2c1C(Cc1ccccc1)CC(C(C)C)C2 (stereo unspecified)	> 32	> 32	> 32	> 32	> 32	> 32	> 32	> 32	> 32				
